Screening data (PubChem BioAssay)
Hits are enriched below; roughly 1.3% of the tested compounds scored in any of these assays.
G6PDH counter: L. mesenteroides G6PDH inhibition counter-screen. actives 0.12% (n = 200,000). inhibition, % at 5 µM. Purified L. mesenteroides G6PDH, diaphorase/resazurin coupled fluorescence, 45 min; in the data active = inhibition above about 50%
Tb hexokinase: blocks Trypanosoma brucei hexokinase 1 activity | inhibition, % at 10 µM | AID 1430 | recombinant TbHK1, G6PDH-coupled NADH A340 | actives 0.11% (n = 220,000);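 active = inhibition of 50% or more in the single-dose primary screen; inactive = inhibition below 50%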
Diaphorase inh: counter-screen for diaphorase-based assays: diaphorase inhibitors and chemical oxidizers; actives 0.69% (n = 190,000); AID 1217; inhibition, % at 20 µM; diaphorase resazurin-to-resorufin fluorescence, NADH, 16 min; bacterial (C. kluyveri) enzyme, not human;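 active = primary screen inhibition at 20 µM above a set limit, cut at about 50% in these data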;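 also: plate controls were DMSO with full reaction for no effect and wells lacking NADH for full effect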
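Test system: diaphorase enzyme from Clostridium kluyveri; amount: diaphorase at 0.14 U/mL in enzyme working solution; detection: fluorescence of resorufin formed from resazurin, Ex 544/Em 590 nm; times: reaction incubation of 16 min at room temperature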
Diaphorase act: counter-screen for diaphorase-based assays: diaphorase activators and chemical reducers. AID 1229. actives 0.005% (n = 190,000). Diaphorase/resazurin coupled assay, resorufin fluorescence, 16 min; stronger effect = higher value; 1 = vehicle wells, 0 = NADH-free wells. activation factor at 20 µM;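 active = diaphorase activity raised at least twofold by the compound at 20 µM; inactive = activation factor below 2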
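Material: purified diaphorase enzyme from Clostridium kluyveri; Also added: 0.114 mM NADH and 0.1 mM resazurin, final amounts; Doses: single compound dose of 20 µM, 1% DMSO final; Times: 16 min enzyme reaction, ambient temperature; Detection: resorufin fluorescence, excitation 544 nm, emission 590 nm; Measure: increased resorufin signal from activators or reducing compounds.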
HKDC1 inhibitor: inhibitors of human hexokinase HKDC1; Q2TB90; recombinant HKDC1, G6PDH/diaphorase resazurin coupled fluorescence; inhibition, % at 20 µM; actives 0.16% (n = 340,000); AID 493160;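 active = inhibition above about 35% when tested at 20 µM, limit read from the data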;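 also: plate controls were DMSO wells with enzyme for no effect and DMSO wells lacking enzyme for full effect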
Target sequence (Q2TB90 whole entry, looked up): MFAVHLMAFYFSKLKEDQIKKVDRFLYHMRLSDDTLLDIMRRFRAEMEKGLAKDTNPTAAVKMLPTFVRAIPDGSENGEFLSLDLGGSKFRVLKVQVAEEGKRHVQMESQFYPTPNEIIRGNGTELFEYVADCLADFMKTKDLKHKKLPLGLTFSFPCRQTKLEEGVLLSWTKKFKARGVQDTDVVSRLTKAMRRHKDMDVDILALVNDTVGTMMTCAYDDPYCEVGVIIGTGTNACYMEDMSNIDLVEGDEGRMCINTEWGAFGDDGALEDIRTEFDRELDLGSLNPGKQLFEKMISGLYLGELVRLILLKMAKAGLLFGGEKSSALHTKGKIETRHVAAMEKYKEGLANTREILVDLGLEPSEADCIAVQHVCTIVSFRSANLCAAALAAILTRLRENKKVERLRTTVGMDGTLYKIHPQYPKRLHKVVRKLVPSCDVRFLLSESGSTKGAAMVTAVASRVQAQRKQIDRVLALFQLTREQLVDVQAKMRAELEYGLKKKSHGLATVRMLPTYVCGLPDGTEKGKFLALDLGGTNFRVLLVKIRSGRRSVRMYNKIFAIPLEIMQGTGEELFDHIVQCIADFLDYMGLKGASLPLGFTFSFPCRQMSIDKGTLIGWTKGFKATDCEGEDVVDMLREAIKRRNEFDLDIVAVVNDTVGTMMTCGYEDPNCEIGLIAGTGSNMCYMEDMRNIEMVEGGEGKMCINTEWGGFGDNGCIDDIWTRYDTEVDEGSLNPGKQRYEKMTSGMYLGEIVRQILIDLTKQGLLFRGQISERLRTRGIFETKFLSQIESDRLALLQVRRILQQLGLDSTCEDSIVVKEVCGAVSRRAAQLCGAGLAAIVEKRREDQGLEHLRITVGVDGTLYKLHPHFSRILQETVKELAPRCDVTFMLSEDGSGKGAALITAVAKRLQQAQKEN
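Material: recombinant HKDC1 hexokinase; Amount: HKDC1 at 5 µg/mL; Medium: Tris pH 8.0 buffer with MgCl2, Tween-20, BSA, BME; Schedule: 90 min reaction incubation at room temperature, dark; Technique: coupled resazurin fluorescence, excitation 525 nm, emission 613 nm.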
PfGluPho inh: PfG6PD (Plasmodium falciparum) enzyme inhibition | actives 0.78% (n = 350,000) | PfGluPho enzyme, NADPH resazurin-diaphorase fluorescence | AID 504690 | inhibition, % at 20 µM;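 active = inhibition reaching at least a set limit at 20 µM in the primary screen, cut at about 59% in these data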;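 also: 0% = DMSO wells with substrate and 100% = DMSO wells lacking glucose-6-phosphate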
PfGluPho conf: PfG6PD inhibition, single-dose confirmed. shares compounds with PfGluPho inh. recombinant PfGluPho, NADPH-diaphorase-resazurin fluorescence. actives 34% (n = 2,400). inhibition, % at 20 µM;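 active = inhibition of at least 50% at 20 µM in any single replicate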;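 also: 0% = DMSO with substrate and 100% = DMSO lacking glucose-6-phosphate substrate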
Diaphorase 10uM: diaphorase inhibition or oxidation at 10 uM NADPH; shares compounds with PfGluPho inh; diaphorase-coupled resazurin reduction, fluorescence, NADPH 10 uM; inhibition, % at 20 µM; actives 39% (n = 820); AID 504862;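 active = average inhibition reaching 50% or more with the compound at 20 µM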;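 also: resorufin red fluorescence formed as diaphorase reduces resazurin using NADPH; 0% = DMSO with enzyme and 100% = DMSO without enzyme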
Diaphorase 30uM: diaphorase inhibition or oxidation at 30 uM NADPH; Diaphorase/resazurin coupled assay, resorufin fluorescence; AID 504863; inhibition, % at 20 µM; actives 29% (n = 820); shares compounds with PfGluPho inh;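 active = inhibition averaging 50% or more, tested at 20 µM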;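 also: 0% = DMSO with enzyme and 100% = DMSO wells lacking diaphorase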
The depositor's hits bear a star.

For CSCCC(NC(=O)COc1ccccc1)C(=O)NCC(C)(C)N1CCOCC1 (stereo not given) the results were PfGluPho inh 4.5.
Screening CCOC(=O)C1=C(C2=CCCCC2)c2ccc(OC)cc2N(S(=O)(=O)C(F)(F)F)C1C(=O)OCC (stereo not given) returned HKDC1 inhibitor 3.9 and PfGluPho inh 19.6.
`O=C1CN(C(=O)COC(=O)CCC(=O)c2ccc(Cl)cc2)c2ccccc2N1` gave HKDC1 inhibitor -6.1 and PfGluPho inh 2.3.
Screening O=C1Nc2cc(C(=O)NCCCN3CCCC3)ccc2S/C1=C/c1cccc(Cl)c1 returned PfGluPho inh 60.6*, PfGluPho conf 79.0*, Diaphorase 10uM -22.7 and Diaphorase 30uM -24.8.
For O=C(Nc1ccc(S(=O)(=O)NC2=NCCCCC2)cc1)c1cc(F)c(F)cc1Cl the results were HKDC1 inhibitor 0.9 and PfGluPho inh -2.9.
`Cc1c(Cl)cccc1N=C1NC(=O)CS1` gave PfGluPho inh 66.0* and PfGluPho conf 43.5.
Screening Cc1ccccc1-c1nc(CS(=O)CC(=O)NC(C)CCc2ccccc2)c(C)o1 (stereo not given) returned HKDC1 inhibitor 7.4 and PfGluPho inh 1.7.
Cc1ccc(C)c(S(=O)(=O)N2CCN(C(=O)[C@H](Cc3ccccc3)NC(=O)c3ccco3)CC2)c1 was read as HKDC1 inhibitor -8.1 and PfGluPho inh 0.7.
C[n+]1c(/C=C/c2ccc(O)cc2)ccc2ccccc21 was read as HKDC1 inhibitor 3.2 and PfGluPho inh 11.8.
`Clc1ccc2nc(-c3ccc(Br)s3)cn2c1` gave G6PDH counter -31.7, Tb hexokinase -10.1, Diaphorase inh 23.1, Diaphorase act 0.8, HKDC1 inhibitor -4.8, PfGluPho inh 80.4*, PfGluPho conf 50.8*, Diaphorase 10uM 37.9 and Diaphorase 30uM 41.7.
O=c1ccsn1Cc1ccccc1 was read as G6PDH counter 4.5, Tb hexokinase 0.6, Diaphorase inh 15.7, Diaphorase act 0.8, HKDC1 inhibitor 5.3, PfGluPho inh 94.4*, PfGluPho conf 74.9*, Diaphorase 10uM -4.3 and Diaphorase 30uM -5.0.
`Cc1nnc(N/N=C\c2ccc(-c3ccccc3[N+](=O)[O-])o2)n1N` gave G6PDH counter 24.2, Tb hexokinase 11.7, Diaphorase inh 47.9, Diaphorase act 0.5, HKDC1 inhibitor 12.3, PfGluPho inh 82.3* and PfGluPho conf 38.4.
NC(=O)c1ncn([C@@H]2O[C@H](CO)[C@@H](O)[C@H]2O)c1O was read as G6PDH counter 7.3, Tb hexokinase 2.1, Diaphorase inh -4.7, Diaphorase act 1, HKDC1 inhibitor -1.8 and PfGluPho inh -8.6.
For O=C(NCCc1ccccc1)c1ccc2nc(-c3ccco3)c(-c3ccco3)nc2c1 the results were G6PDH counter 24.9, Tb hexokinase -8.7, Diaphorase inh 49.3, Diaphorase act 0.5, HKDC1 inhibitor 22.4, PfGluPho inh 59.6* and PfGluPho conf 29.8.
For CCCCn1c(N)c(-c2nc3ccccc3s2)c2c([N+](=O)[O-])nn(C)c(=O)c21 the results were G6PDH counter -2.4, Tb hexokinase -20.0, Diaphorase inh 16.4, Diaphorase act 0.8, HKDC1 inhibitor 3.4 and PfGluPho inh 5.2.
